{"source": "the RNAGym collection of RNA variant scans (doi:10.1126/science.aae0568)", "parents": {"B1": {"name": "tRNA (parent)", "chain": "GUUCCGUUGGCGUAAUGGUAACGCGUCUCCCUCCUAAGGAGAAGACUGCGGGUUCGAGUCCCGUACGGAACG"}}, "note": "Variants at the floor of the assay were thinned out."}
{"variants_of": "B1", "assay": "yeast fitness relative to wild type (ratio to wild type); higher = fitter; tRNA-Arg(CCU), competitive growth, 37 C, YPD", "in_short": "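Variants of the tRNA-Arg(CCU) gene, chemically synthesised with a 3% per-site mutation rate at 69 sites, were placed at the native genomic locus in Saccharomyces cerevisiae. The pooled strains were competed in YPD at 37°C for 24 hours in six parallel replicates. Gene amplicons from the start population and from each end population were read by 100-nucleotide paired-end sequencing. Darwinian fitness relative to wild type came from changes in genotype frequencies; genotypes needed ≥ 100 starting reads, and estimates < 0.5 were set to 0.5.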"}
{"variant": "GUUCCGUUGGCGUAAUGGUAACGCGUCUCCCUCCUAACGAGAAGACUGCGGGUUCGAGUCCUGUACGGUACG", "note": "[G38C C62U A69U]", "yeast fitness": 0.603}
{"variant": "GUUCCGUUGGCGUAAUGGUAACGCGUCUCCCUCCUAACGAGAAGAUUGCGGGUUCGAGUCCCGUACGGUGCG", "note": "[G38C C46U A69U A70G]", "yeast fitness": "≤ 0.5"}
{"variant": "GUUCCGUUGGCGUAAUGGUAACGCGUCUCCCUCCUAACGAGAAGACUGCGGCUUCGAGUCCCGUACGGAACG", "note": "[G38C G52C]", "yeast fitness": 0.502}
{"variant": "GUUCCGUUGGCGUAAUGGUAACGCGUCUCCCUCCUAACGACAAGACUGCGGGUUUGAGUCCCGUACCGAACG", "note": "[G38C G41C C55U G67C]", "yeast fitness": "≤ 0.5"}
{"variant": "GUUCCGUUGGCGUAAUGGUAACGCGUCUCCCUCCUAACGAGAAGACUGCGGGUUCGAGUCACGUACGGAACG", "note": "[G38C C61A]", "yeast fitness": 0.608}
{"variant": "GUUCCGUUGGCGUAAUGGUAACGCGUCUCCCUCCUAACCAGAAGAUUGCGGGUUCGAGUCCCGUAUGGUACG", "note": "[G38C G39C C46U C66U A69U]", "yeast fitness": "≤ 0.5"}
{"variant": "GUUCCGUUGGCGUAAUGGUAACGCGUCUCCCUCCUAACUAGAAGACUGCGGGUUCGAGUACCGUACGGAACG", "note": "[G38C G39U C60A]", "yeast fitness": "≤ 0.5"}
{"variant": "GUUCCGUUGGCGUAAUGGUAACGCGUCUCCCUCCUAACGAGAAGCCUGCGGGUUCGAGUCCCGUACGGAACG", "note": "[G38C A45C]", "yeast fitness": 0.58}
{"variant": "GUUCCGUUGGCGUAAUGGUAACGCGUCUCCCUCCUAACGACAAGACUGCGGGUUCGAGUCCCGUACGGAACG", "note": "[G38C G41C]", "yeast fitness": 0.614}
{"variant": "GUUCCGUUGGCGUAAUGGUAACGCGUCUCCCUCCUAACGACAAGACUGCGGGUUUGAGUCCCGUACGGAACG", "note": "[G38C G41C C55U]", "yeast fitness": "≤ 0.5"}
{"variant": "GUUCCGUUGGCGUAAUGGUAACGCGUCUCCCUCCUAACGAGAAGACUGCGGGUUCAAAUCCCGUCCGGAACG", "note": "[G38C G56A G58A A65C]", "yeast fitness": "≤ 0.5"}
{"variant": "GUUCCGUUGGCGUAAUGGUAACGCGUCUCCCUCCUAACGAGAAGACUGCGGGUUCGAGUCCCGUACGGUACG", "note": "[G38C A69U]", "yeast fitness": 0.788}
{"variant": "GUUCCGUUGGCGUAAUGGUAACGCGUCUCCCUCCUAACGAGAAGACUGCGGGUUCGAGUCCCGUACGGCACG", "note": "[G38C A69C]", "yeast fitness": 0.722}
{"variant": "GUUCCGUUGGCGUAAUGGUAACGCGUCUCCCUCCUAACGAGAAGACUGGGGGUGCGAGUCCCGUACGGAACG", "note": "[G38C C49G U54G]", "yeast fitness": 0.621}
{"variant": "GUUCCGUUGGCGUAAUGGUAACGCGUCUCCCUCCUAACGAGAAGACUGCGGGUUCGAGUCCCGUACCGAACG", "note": "[G38C G67C]", "yeast fitness": 0.748}
{"variant": "GUUCCGUUGGCGUAAUGGUAACGCGUCUCCCUCCUAACGAAAAGACUGCGGGUUCGAGUCUCGUACGGAACG", "note": "[G38C G41A C61U]", "yeast fitness": 0.553}
{"variant": "GUUCCGUUGGCGUAAUGGUAACGCGUCUCCCUCCUAACCAGAAGACUGCGGGUGCGAGUCCCGUACGGAACG", "note": "[G38C G39C U54G]", "yeast fitness": 0.545}
{"variant": "GUUCCGUUGGCGUAAUGGUAACGCGUCUCCCUCCUAACGAGAAGUCUGCGGGUUCGAGUCCCGUAUGGAACG", "note": "[G38C A45U C66U]", "yeast fitness": "≤ 0.5"}
{"variant": "GUUCCGUUGGCGUAAUGGUAACGCGUCUCCCUCCUAACGAGAAGACUGCAGGGUCGAGUCCCGUACGAAACG", "note": "[G38C G50A U53G G68A]", "yeast fitness": 0.597}
{"variant": "GUUCCGUUGGCGUAAUGGUAACGCGUCUCCCUCCUAACGAGAAGACUGCGGGUUCGAGUCACGUACAGAACG", "note": "[G38C C61A G67A]", "yeast fitness": "≤ 0.5"}
{"variant": "GUUCCGUUGGCGUAAUGGUAACGCGUCUCCCUCCUAACGAGAAGACUGCGGGUUCGAGUCCGGUACGGAACG", "note": "[G38C C62G]", "yeast fitness": 0.63}
{"variant": "GUUCCGUUGGCGUAAUGGUAACGCGUCUCCCUCCUAACGAGAAGACUGCGGGUUCGAGUCCAGUACGGAACG", "note": "[G38C C62A]", "yeast fitness": 0.624}
{"variant": "GUUCCGUUGGCGUAAUGGUAACGCGUCUCCCUCCUAACGAGAAGACUGGCGGUUCGAGUCUCGUACGGAACG", "note": "[G38C C49G G50C C61U]", "yeast fitness": 0.555}
{"variant": "GUUCCGUUGGCGUAAUGGUAACGCGUCUCCCUCCUAACGAGAAGACUGCGGGUUCGAGUCCCGUAGUGAACG", "note": "[G38C C66G G67U]", "yeast fitness": "≤ 0.5"}
{"variant": "GUUCCGUUGGCGUAAUGGUAACGCGUCUCCCUCCUAACGAGAAGACUGCAGGUUCGAGUCCCGUACGGAGCG", "note": "[G38C G50A A70G]", "yeast fitness": 0.527}
{"variant": "GUUCCGUUGGCGUAAUGGUAACGCGUCUCCCUCCUAACGACAAGACUGCGGGUUCGCGUCCCGUACGGAACG", "note": "[G38C G41C A57C]", "yeast fitness": 0.576}
{"variant": "GUUCCGUUGGCGUAAUGGUAACGCGUCUCCCUCCUAACGACAAGACUGCGGGUCCGAGUCCCGUGCGGAACG", "note": "[G38C G41C U54C A65G]", "yeast fitness": "≤ 0.5"}
{"variant": "GUUCCGUUGGCGUAAUGGUAACGCGUCUCCCUCCUAACGAGAAGACUGCAGGUUCGAGUCCCGUACGGAACG", "note": "[G38C G50A]", "yeast fitness": 0.734}
{"variant": "GUUCCGUUGGCGUAAUGGUAACGCGUCUCCCUCCUAACGAGAAGACCGCGGGUUCGAGUCCCGUUCGGAACG", "note": "[G38C U47C A65U]", "yeast fitness": "≤ 0.5"}
{"variant": "GUUCCGUUGGCGUAAUGGUAACGCGUCUCCCUCCUAACGAGAAGACUGCGGGUACGAGUCCCGUACGGAACG", "note": "[G38C U54A]", "yeast fitness": 0.615}
{"variant": "GUUCCGUUGGCGUAAUGGUAACGCGUCUCCCUCCUAACGAGAAGACUGCGGGUUCGAGUCCCGUACAGUACG", "note": "[G38C G67A A69U]", "yeast fitness": 0.537}
{"variant": "GUUCCGUUGGCGUAAUGGUAACGCGUCUCCCUCCUAACGAGAAGACUGCGGGUUGGAGUCCCGUACGGCACG", "note": "[G38C C55G A69C]", "yeast fitness": 0.579}
{"variant": "GUUCCGUUGGCGUAAUGGUAACGCGUCUCCCUCCUAACGAGAAGAGUGCGGGUUGGAGUCGCGUACGGAACG", "note": "[G38C C46G C55G C61G]", "yeast fitness": "≤ 0.5"}
{"variant": "GUUCCGUUGGCGUAAUGGUAACGCGUCUCCCUCCUAACGAGAAGGCUGCGGGUUCGAGUCCCGUACGGACCG", "note": "[G38C A45G A70C]", "yeast fitness": 0.548}
{"variant": "GUUCCGUUGGCGUAAUGGUAACGCGUCUCCCUCCUAACGAGAAGACUGCGGGUUCAAGUCCCGUACGGAACG", "note": "[G38C G56A]", "yeast fitness": 0.789}
{"variant": "GUUCCGUUGGCGUAAUGGUAACGCGUCUCCCUCCUAACGAGAAGACUGCGGGUACGAGGCCCGUCCGGAACG", "note": "[G38C U54A U59G A65C]", "yeast fitness": 0.692}
{"variant": "GUUCCGUUGGCGUAAUGGUAACGCGUCUCCCUCCUAACGAGAAAACUGCGGGUUCGAGUCCCGUACGGAACG", "note": "[G38C G44A]", "yeast fitness": 0.72}
